Experimental data as given in ChEMBL document CHEMBL4049449, “Discovery of a Novel Class of Survival Motor Neuron 2 Splicing Modifiers for the Treatment of Spinal Muscular Atrophy” (J Med Chem, 2017).
Each block holds one molecule with its values, some of them ahead of it. The source made the active and inactive calls. No cut-off for these calls is given here.

What was measured:
[1] = organism: Homo sapiens; test: Modulation of patient derived full length SMN2 pre mRNA splicing assessed as inclusion of exon 7
[2] = organism: Homo sapiens; test: Modulation of patient derived full length SMN2 pre mRNA splicing assessed as restoration of functional SMN2 to protein level
[3] = tested on: Salmonella typhimurium; test: Genotoxicity in Salmonella typhimurium TA100 in presence of rat liver S9 fraction by Ames test; format: toxicity; conditions: salmonella enterica subsp. enterica serovar typhimurium
How it was run: (§1)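 Ames plate incorporation: strains grown overnight at 37 °C in nutrient broth (TA102 with 0.3 μg/mL tetracycline). Compound at 20–2000 μg/plate in top agar with histidine/biotin, plus rat liver S9 mix (NADP, glucose 6-phosphate, KCl, MgCl2, pH 7.4 phosphate). Vogel–Bonner plates incubated 37 °C, 2 days; colonies counted by image analysis. Positive: dose-dependent ≥2-fold (TA1535, TA98) or ≥1.5-fold (TA97, TA100, TA102) rise over background.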

[4] = tested on: Salmonella typhimurium; test: Genotoxicity in Salmonella typhimurium TA98 in presence of rat liver S9 fraction by Ames test; format: toxicity; conditions: salmonella enterica subsp. enterica serovar typhimurium; how it was run: as §1
[5] = tested on: Salmonella typhimurium; test: Genotoxicity in Salmonella typhimurium TA97 in presence of rat liver S9 fraction by Ames test; format: toxicity; conditions: salmonella enterica subsp. enterica serovar typhimurium; how it was run: as §1
[6] = tested on: Salmonella typhimurium; test: Genotoxicity in Salmonella typhimurium TA1535 in presence of rat liver S9 fraction by Ames test; format: toxicity; conditions: salmonella enterica subsp. enterica serovar typhimurium; how it was run: as §1
[7] = tested on: Salmonella typhimurium; test: Genotoxicity in Salmonella typhimurium TA102 in presence of rat liver S9 fraction by Ames test; format: toxicity; conditions: salmonella enterica subsp. enterica serovar typhimurium; how it was run: as §1
[8] = Total AUC in neonatal wild type FVB mouse plasma at 3 mg/kg, ip qd for 10 days by LC-MS/MS analysis; format: ADME, organism-based; design: dose 3 mg/kg, route intraperitoneal, time AUCmax
How it was run: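 Plasma AUC determined in a satellite group of neonatal (P10) wild-type mice dosed ip. Free AUC was calculated using the free fraction measured in serum from adult mice.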

[9] = tested on: Mus musculus; test: Induction of SMN protein levels in neonatal delta7 FVB mouse brain at 0.3 mg/kg, ip qd administered from postnatal day 3 to day 9 measured 1 hr post last dose by HTRF assay relative to control; format: functional
[10] = tested on: Mus musculus; test: Induction of SMN protein levels in C/C-Allele SMA FVB mouse brain at 3 mg/kg, po qd for 10 days measured 1 hr post last dose by HTRF assay relative to control; format: functional
How it was run: (§2)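 Adult C/C-allele SMA mice dosed orally once daily for 10 days at 1, 3 or 10 mg/kg. SMN protein in brain and quadriceps was expressed as % increase over vehicle-treated animals.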

[11] = tested on: Mus musculus; test: Induction of SMN protein levels in C/C-Allele SMA FVB mouse brain at 10 mg/kg, po qd for 10 days measured 1 hr post last dose by HTRF assay relative to control; format: functional; how it was run: as §2
[12] = Total AUC in wild type FVB mouse plasma at 10 mg/kg, po qd for 10 days by LC-MS/MS analysis; format: ADME, organism-based; design: dose 10 mg/kg, route oral, time AUCmax
[13] = tested on: Mus musculus; test: Induction of SMN protein levels in C/C-Allele SMA FVB mouse brain at 1 mg/kg, po qd for 10 days measured 1 hr post last dose by HTRF assay relative to control; format: functional; how it was run: as §2
[14] = tested on: Mus musculus; test: Induction of SMN protein levels in neonatal delta7 FVB mouse brain at 3 mg/kg, ip qd administered from postnatal day 3 to day 9 measured 1 hr post last dose by HTRF assay relative to control; format: functional
[15] = tested on: Mus musculus; test: Induction of SMN protein levels in neonatal delta7 FVB mouse brain at 1 mg/kg, ip qd administered from postnatal day 3 to day 9 measured 1 hr post last dose by HTRF assay relative to control; format: functional

Structure (SMILES): Cc1cn2cc(NC(=O)c3ccc(C4CCN(C)C4)cc3F)nc2c(C)n1 (stereo not given)
- EC1.5 [1]: 91 nM
- EC1.5 [2]: 176 nM

Structure (SMILES): Cc1cn2cc(-c3ccc(C(=O)NC4CCN(C)CC4)cc3)nc2c(C)n1
- EC1.5 [1]: inactive
- EC1.5 [2]: inactive

Structure (SMILES): Cc1cn2cc(COc3ccc(N4CCNCC4)cc3)nc2c(C)n1
- EC1.5 [1]: inactive
- EC1.5 [2]: inactive

Structure (SMILES): Cc1cn2cc(-c3ccc(NC(=O)C4CCN(C)CC4)cc3)nc2c(C)n1
- EC1.5 [1]: inactive
- EC1.5 [2]: inactive

Structure (SMILES): CCN1CCN(c2ccc3cc(-c4cn5cc(C)nc(C)c5n4)c(=O)oc3c2)C[C@@H]1C
- Activity [3]: Toxic
- Activity [4]: Toxic
- Activity [5]: Toxic
- Activity [6]: Toxic
- Activity [7]: Toxic

Structure (SMILES): Cc1cn2cc(C(=O)Nc3ccc(N4CCN(C)CC4)cc3)nc2c(C)n1
- EC1.5 [1]: inactive
- EC1.5 [2]: inactive

Structure (SMILES): Cc1cn2cc(-c3ccc(NC(=O)N4CCN(C)CC4)cc3)nc2c(C)n1
- EC1.5 [1]: inactive
- EC1.5 [2]: inactive

Structure (SMILES): Cc1cn2cc(NC(=O)c3ccc(N4CCNC(C)C4)c(F)c3F)ncc2n1 (stereo not given)
- EC1.5 [1]: 165 nM
- EC1.5 [2]: 603 nM

Structure (SMILES): Cc1cn2cc(NC(=O)c3ccc(N4CCN(C)CC4)cn3)nc2c(C)n1
- EC1.5 [2]: 1520 nM

Structure (SMILES): Cc1cn2cc(C#Cc3ccc(N4CCN(C)CC4)cc3)nc2c(C)n1
- EC1.5 [1]: inactive
- EC1.5 [2]: inactive

Structure (SMILES): Cc1cn2cc(-c3ccc4c(c3)OC(=O)N(C3CCNCC3)C4)nc2c(C)n1
- EC1.5 [1]: 4700 nM
- EC1.5 [2]: inactive

Structure (SMILES): COc1cc(N2CCNC(C)C2)ccc1C(=O)Nc1cn2cc(C)nc2cn1 (stereo not given)
- EC1.5 [1]: 58 nM
- EC1.5 [2]: 206 nM

Structure (SMILES): Cc1cn2cc(C(=O)Nc3ccc(C4CCN(C)CC4)cc3)nc2c(C)n1
- EC1.5 [1]: inactive
- EC1.5 [2]: inactive

Structure (SMILES): Cc1cn2cc(-c3cc4ccc(N5CCN(C)CC5)cc4c(=O)o3)nc2c(C)n1
- Activity [3]: Toxic
- Activity [4]: Toxic
- Activity [5]: Toxic
- Activity [6]: Toxic
- Activity [7]: Toxic
- EC1.5 [1]: 25 nM

Structure (SMILES): Cc1cn2cc(-c3ccc4c(c3)CCN(C3CCNCC3)C4=O)nc2c(C)n1
- EC1.5 [1]: 530 nM
- EC1.5 [2]: inactive

Structure (SMILES): Cc1cn2cc(NC(=O)c3ccc(C4CCNCC4)cc3)nc2c(C)n1
- EC1.5 [1]: 820 nM
- EC1.5 [2]: 3800 nM

Structure (SMILES): Cc1cn2cc(CCc3ccc(N4CCNCC4)cc3)nc2c(C)n1
- EC1.5 [1]: inactive
- EC1.5 [2]: inactive

Structure (SMILES): Cc1cn2cc(N(C)C(=O)c3ccc(N4CCN(C)CC4)cc3)nc2c(C)n1
- EC1.5 [1]: inactive
- EC1.5 [2]: inactive

Further lines, with some results ahead:

- EC1.5 [1]: 232 nM
- EC1.5 [2]: 560 nM
Structure (SMILES): Cc1cn2cc(NC(=O)c3ccc(N4CCN(C)CC4)cc3F)nc2c(C)n1

- EC1.5 [1]: 2030 nM
- EC1.5 [2]: 8760 nM
Structure (SMILES): Cc1cn2cc(NC(=O)c3c(F)cc(N4CCNCC4)cc3Cl)ncc2n1

- EC1.5 [1]: 31 nM
- EC1.5 [2]: 504 nM
Structure (SMILES): Cc1cn2cc(NC(=O)c3ccc(N4CCNC(C)(C)C4)cc3F)ncc2n1

- EC1.5 [1]: 100 nM
- EC1.5 [2]: 200 nM
Structure (SMILES): Cc1cn2cc(NC(=O)c3ccc(N4CCN(N5CCCC5)CC4)cc3F)nc2c(C)n1

- EC1.5 [1]: 85 nM
- EC1.5 [2]: 495 nM
Structure (SMILES): Cc1cn2cc(NC(=O)c3cc(F)c(N4CCNC(C)C4)cc3F)ncc2n1 (stereo not given)

- EC1.5 [1]: 129 nM
- EC1.5 [2]: 555 nM
Structure (SMILES): COc1nc(N2CCNCC2)ccc1C(=O)Nc1cn2cc(C)nc2cn1

- EC1.5 [1]: 11 nM
- EC1.5 [2]: 27 nM
Structure (SMILES): Cc1cn2cc(NC(=O)c3ccc(N4CCNCC4)cc3F)cc(F)c2n1
- Activity [3]: Toxic
- Activity [4]: Toxic
- Activity [5]: Toxic
- Activity [6]: Toxic
- Activity [7]: Toxic

- EC1.5 [1]: 106 nM
- EC1.5 [2]: 265 nM
Structure (SMILES): Cc1cn2cc(NC(=O)c3ccc(N4CCNC(C(C)C)C4)cc3F)ncc2n1 (stereo not given)

- EC1.5 [1]: 40 nM
- EC1.5 [2]: 152 nM
Structure (SMILES): Cc1cn2cc(NC(=O)c3ccc(N4CCNC(C)C4)cc3F)c(C)cc2n1 (stereo not given)
- Activity [3]: Non-Toxic
- Activity [4]: Non-Toxic
- Activity [5]: Non-Toxic
- Activity [6]: Non-Toxic
- Activity [7]: Non-Toxic

- AUC at 240 h [8]: 4450 ng·h/mL
- AUC at 240 h [12]: 27100 ng·h/mL
- EC1.5 [1]: 12 nM
- EC1.5 [2]: 246 nM
Structure (SMILES): CC[C@H]1CN(c2ccc(C(=O)Nc3cn4cc(C)nc4cn3)c(F)c2)CCN1
- Activity [9]: 26%
- Activity [10]: 81%
- Activity [11]: 260%
- Activity [13]: 22%
- Activity [14]: 100%
- Activity [15]: 53%

- EC1.5 [1]: 39 nM
- EC1.5 [2]: 116 nM
Structure (SMILES): Cc1nc2c(F)cc(NC(=O)c3ccc(N4CCNCC4)cc3F)cc2o1
- Activity [3]: Non-Toxic
- Activity [4]: Non-Toxic
- Activity [5]: Non-Toxic
- Activity [6]: Non-Toxic
- Activity [7]: Non-Toxic

- AUC at 240 h [8]: 3730 ng·h/mL
- AUC at 240 h [12]: 19000 ng·h/mL
- EC1.5 [1]: 29 nM
- EC1.5 [2]: 158 nM
Structure (SMILES): CC[C@@H]1CN(c2ccc(C(=O)Nc3cn4cc(C)nc4cn3)c(F)c2)CCN1
- Activity [9]: 0%
- Activity [10]: 45%
- Activity [11]: 217%
- Activity [13]: 19%
- Activity [14]: 117%
- Activity [15]: 66%

- EC1.5 [1]: inactive
- EC1.5 [2]: inactive
Structure (SMILES): Cc1cn2nc(NC(=O)c3ccc(N4CCNC(C)C4)cc3F)nc2c(C)n1 (stereo not given)
- Activity [3]: Non-Toxic
- Activity [4]: Non-Toxic
- Activity [5]: Non-Toxic
- Activity [6]: Non-Toxic
- Activity [7]: Non-Toxic

- EC1.5 [1]: 15 nM
- EC1.5 [2]: 122 nM
Structure (SMILES): Cc1cn2cc(NC(=O)c3ccc(N4CCN[C@H](C)C4)cc3F)ncc2n1

- EC1.5 [2]: 775 nM
Structure (SMILES): Cc1cn2cc(NC(=O)c3ccc(N4CCNCC4)cc3)nc2c(C)n1

- EC1.5 [1]: 4410 nM
- EC1.5 [2]: 8420 nM
Structure (SMILES): Cc1cn2cc(/C=C/c3ccc(N4CCNCC4)cc3)nc2c(C)n1

- EC1.5 [1]: 1040 nM
- EC1.5 [2]: 2250 nM
Structure (SMILES): Cc1cn2cc(NC(=O)c3ccc(N4CCNCC4)cc3)ncc2n1

- EC1.5 [1]: 29 nM
- EC1.5 [2]: 86 nM
Structure (SMILES): Cc1cn2cc(NC(=O)c3ccc(N4CCC(N5CCCC5)C4)cc3F)nc2c(C)n1 (stereo not given)

- EC1.5 [1]: 37 nM
- EC1.5 [2]: 87 nM
Structure (SMILES): Cc1cn2cc(NC(=O)c3ccc(N4CCNCC4)cc3F)ncc2n1
- Activity [3]: Non-Toxic
- Activity [4]: Non-Toxic
- Activity [5]: Non-Toxic
- Activity [6]: Non-Toxic
- Activity [7]: Non-Toxic
